Test results: ChEMBL document CHEMBL1177847, “Combating oxidative stress in epilepsy: design, synthesis, quantum chemical studies and anticonvulsant evaluation of 1-(substituted benzylidene/ethylidene)-4-(naphthalen-1-yl)semicarbazides” (Eur J Med Chem, 2010)
Active and inactive are the calls of the source. The rule behind the calls is not given here.

Key:
Mus musculus [1] = experiment: Anticonvulsant activity against maximal electroshock-induced seizures in ip dosed Swiss albino mouse assessed as minimum effective dose after 4 hrs; type: functional; conditions: read-out: MED
Method in brief: (§1)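 Male Swiss albino mice (18–25 g) received the compound suspended in 5% gum acacia/water, i.p. at 30, 100 and 300 mg/kg (one to four animals per dose). Maximal electroshock was applied at 0.5 and 4 h. Protection meant abolition of the hind limb tonic extensor component. The lowest dose protecting half or more of the mice was recorded.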

Mus musculus [2] = experiment: Anticonvulsant activity against maximal electroshock-induced seizures in Swiss albino mouse at 300 mg/kg, ip after 0.5 hrs; type: functional, organism-based; parameters: dose 300 mg/kg; method in brief: as §1
Mus musculus [3] = experiment: Anticonvulsant activity against subcutaneous pentylenetetrazole-induced seizures in ip dosed Swiss albino mouse assessed as minimum effective dose after 0.5 hrs; type: functional; conditions: read-out: MED
Method in brief: (§2)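 Male Swiss albino mice (18–25 g) were dosed i.p. with the compound in 5% gum acacia/water at 30, 100 or 300 mg/kg. Thirty minutes later they received PTZ 85 mg/kg (CD97) and were watched for seizures over 4 h. Readings at 0.5 and 4 h gave the lowest dose active in half or more of the animals. Myoclonic jerks were noted separately.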

Mus musculus [4] = experiment: Anticonvulsant activity against subcutaneous pentylenetetrazole-induced seizures in Swiss albino mouse at 300 mg/kg, ip after 4 hrs; type: functional, organism-based; parameters: dose 300 mg/kg; method in brief: as §2
Mus musculus [5] = experiment: Neurotoxicity in ip dosed Swiss albino mouse assessed as minimum dose required to cause impair in motor coordination after 0.5 hrs by rotarod test; type: toxicity, organism-based; conditions: in vivo
Method in brief: (§3)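 Rotarod motor-impairment test in male Swiss albino mice dosed i.p. at 30, 100 or 300 mg/kg in 5% gum acacia/water. Mice that fell off the rotating rod within 30 s during pretraining were excluded. The dose at which animals fell off was recorded at 0.5 and 4 h.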

Mus musculus [6] = experiment: Neurotoxicity in ip dosed Swiss albino mouse assessed as impair in motor coordination at 300 mg/kg, ip after 4 hrs by rotarod test; type: toxicity, organism-based; parameters: dose 300 mg/kg, route intraperitoneal; conditions: in vivo; method in brief: as §3
Mus musculus [7] = experiment: Anticonvulsant activity against maximal electroshock-induced seizures in Swiss albino mouse at 300 mg/kg, ip after 4 hrs; type: functional, organism-based; parameters: dose 300 mg/kg; method in brief: as §1
Mus musculus [8] = experiment: Neurotoxicity in ip dosed Swiss albino mouse assessed as minimum dose required to cause impair in motor coordination after 4 hrs by rotarod test; type: toxicity, organism-based; conditions: in vivo; method in brief: as §3
Mus musculus [9] = experiment: Anticonvulsant activity against maximal electroshock-induced seizures in ip dosed Swiss albino mouse assessed as minimum effective dose after 0.5 hrs; type: functional; conditions: read-out: MED; method in brief: as §1
Mus musculus [10] = experiment: Restoration of GSH level in subcutaneous pentylenetetrazole treated Swiss albino mouse brain assessed per gram of tissue at 100 mg/kg, ip after 4 hrs; type: functional; conditions: route intraperitoneal
Method in brief: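 Brains were taken from PTZ-treated mice 4 h after 100 mg/kg i.p. dosing. Tissue was deproteinized with an equal volume of 10% TCA for 2 h at 4 °C and centrifuged at 2000 g for 15 min. The supernatant was mixed with 0.4 M Tris (pH 8.9) containing 0.02 M EDTA, and 0.01 M DTNB was added before spectrophotometric reading. n = 6.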

Mus musculus [11] = experiment: Restoration of SOD activity in subcutaneous pentylenetetrazole treated Swiss albino mouse brain assessed per mg of protein at 100 mg/kg, ip after 4 hrs; type: functional; conditions: route intraperitoneal
Method in brief: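 The ethanol phase of an ethanol/chloroform (5:3) extract of brain supernatant was used, from PTZ-treated mice 4 h after 100 mg/kg i.p. Superoxide was generated by xanthine–xanthine oxidase at pH 10.2 with NBT, 20 min at 25 °C. The reaction was stopped with CuCl2 and read at 560 nm. One unit gives 50% inhibition of NBT reduction; results are expressed as U/mg protein. n = 6.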

Mus musculus [12] = experiment: Reduction of lipid peroxidation in subcutaneous pentylenetetrazole treated Swiss albino mouse brain assessed reduction of malondialdehyde level per mg of protein at 100 mg/kg, ip after 4 hrs by TBARS assay; type: functional; conditions: route intraperitoneal
Method in brief: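 PTZ-treated mice were dosed at 100 mg/kg i.p. and decapitated 4 h after the last injection. Brains were homogenized in four volumes of ice-cold 50 mM Tris-HCl, pH 7.4, and spun at 3000 × g for 15 min. TBARS in the supernatant was read at 532 nm in the upper organic layer and expressed as nmol MDA/mg protein. n = 6, mean ± S.E.M.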

Mus musculus [13] = experiment: Restoration of GSH peroxidase activity in subcutaneous pentylenetetrazole treated Swiss albino mouse brain assessed per mg of protein at 100 mg/kg, ip after 4 hrs; type: functional; conditions: route intraperitoneal
Method in brief: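 Brain homogenate came from PTZ-treated mice 4 h after 100 mg/kg i.p. dosing, using the 10500 × g supernatant. Samples were equilibrated 5 min at 25 °C, started with H2O2, and A340 was followed for 5 min. n = 6.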

Mus musculus [14] = experiment: Anticonvulsant activity against subcutaneous pentylenetetrazole-induced seizures in ip dosed Swiss albino mouse assessed as minimum effective dose after 4 hrs; type: functional; conditions: read-out: MED; method in brief: as §2
Mus musculus [15] = experiment: Neurotoxicity in ip dosed Swiss albino mouse assessed as impair in motor coordination at 300 mg/kg, ip after 0.5 hrs by rotarod test; type: toxicity, organism-based; parameters: dose 300 mg/kg, route intraperitoneal; conditions: in vivo; method in brief: as §3
Rattus norvegicus = experiment: Anticonvulsant activity against subcutaneous pentylenetetrazole-induced seizures in Wistar albino rat at 50 mg/kg, ip after 2 hrs; type: functional
Mus musculus [16] = experiment: Toxicity in subcutaneous pentylenetetrazole-induced Swiss albino mouse assessed as death at 30 to 300 mg/kg, ip after 0.5 hrs; type: organism-based; parameters: dose 30-300 mg/kg
Method in brief: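 Male Swiss albino mice (18–25 g) given compound suspended in 5% gum acacia/water, i.p. at 30, 100 or 300 mg/kg, one to four animals per dose. PTZ at 85 mg/kg was injected 30 min after compound. Animals were examined 0.5 and 4 h after administration, and death following tonic extension was noted. The maximum dose was 300 mg/kg.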

Mus musculus [17] = experiment: Anticonvulsant activity against subcutaneous pentylenetetrazole-induced seizures in Swiss albino mouse at 300 mg/kg, ip after 0.5 hrs; type: functional, organism-based; parameters: dose 300 mg/kg; method in brief: as §2

O=C(N/N=C/c1ccccc1[N+](=O)[O-])Nc1cccc2ccccc12
minimal effective dose (Mus musculus [1]): 300 mg/kg
Activity (Mus musculus [2]): inactive
minimal effective dose (Mus musculus [3]): 300 mg/kg
Activity (Mus musculus [4]): inactive
Activity (Mus musculus [5]): 300 mg/kg
Activity (Mus musculus [6]): Non-toxic

C/C(=N\NC(=O)Nc1cccc2ccccc12)c1ccc(Cl)cc1
minimal effective dose (Mus musculus [1]): 300 mg/kg
Activity (Mus musculus [2]): inactive
minimal effective dose (Mus musculus [3]): 300 mg/kg
Activity (Mus musculus [4]): inactive
Activity (Mus musculus [5]): 300 mg/kg
Activity (Mus musculus [6]): Non-toxic

C/C(=N\NC(=O)Nc1cccc2ccccc12)c1ccc(C)cc1
Activity (Mus musculus [2]): inactive
minimal effective dose (Mus musculus [3]): 300 mg/kg
Activity (Mus musculus [7]): inactive
Activity (Mus musculus [4]): inactive
Activity (Mus musculus [5]): 300 mg/kg
Activity (Mus musculus [8]): 300 mg/kg

O=C(N/N=C/c1ccc(Br)cc1)Nc1cccc2ccccc12
minimal effective dose (Mus musculus [1]): 300 mg/kg
minimal effective dose (Mus musculus [9]): 300 mg/kg
minimal effective dose (Mus musculus [3]): 300 mg/kg
Activity (Mus musculus [4]): inactive
Activity (Mus musculus [5]): 300 mg/kg
Activity (Mus musculus [8]): 300 mg/kg

O=C(N/N=C/c1ccc(Cl)cc1Cl)Nc1cccc2ccccc12
minimal effective dose (Mus musculus [1]): 100 mg/kg
Activity (Mus musculus [10]): 21.35 µg
minimal effective dose (Mus musculus [9]): 100 mg/kg
Activity (Mus musculus [11]): 1.69 U
minimal effective dose (Mus musculus [3]): 300 mg/kg
Activity (Mus musculus [12]): 2.78 nmol
Activity (Mus musculus [13]): 1.65 U
Activity (Mus musculus [8]): 300 mg/kg
minimal effective dose (Mus musculus [14]): 300 mg/kg
Activity (Mus musculus [15]): Non-toxic

O=C(N/N=C/c1ccccc1Cl)Nc1cccc2ccccc12
Activity (Mus musculus [2]): inactive
minimal effective dose (Mus musculus [3]): 300 mg/kg
Activity (Mus musculus [7]): inactive
Activity (Mus musculus [4]): inactive
Activity (Mus musculus [8]): 300 mg/kg
Activity (Mus musculus [15]): Non-toxic

COc1cc(/C=N/NC(=O)Nc2cccc3ccccc23)ccc1O
minimal effective dose (Mus musculus [9]): 300 mg/kg
minimal effective dose (Mus musculus [3]): 300 mg/kg
Activity (Mus musculus [7]): inactive
Activity (Mus musculus [4]): inactive
Activity (Mus musculus [5]): 100 mg/kg
Activity (Mus musculus [8]): 100 mg/kg

COc1ccc(/C=N/NC(=O)Nc2cccc3ccccc23)cc1OC
minimal effective dose (Mus musculus [1]): 100 mg/kg
Activity (Mus musculus [10]): 18.51 µg
minimal effective dose (Mus musculus [9]): 100 mg/kg
Activity (Mus musculus [11]): 1.45 U
minimal effective dose (Mus musculus [3]): 100 mg/kg
Activity (Mus musculus [12]): 2.53 nmol
Activity (Mus musculus [13]): 1.62 U
minimal effective dose (Mus musculus [14]): 300 mg/kg
Activity (Mus musculus [6]): Non-toxic
Activity (Mus musculus [15]): Non-toxic
Activity (Rattus norvegicus): inactive

COc1ccc(/C=N/NC(=O)Nc2cccc3ccccc23)cc1
Activity (Mus musculus [16]): Toxic
minimal effective dose (Mus musculus [9]): 300 mg/kg
Activity (Mus musculus [7]): inactive
Activity (Mus musculus [4]): inactive
Activity (Mus musculus [5]): 300 mg/kg
Activity (Mus musculus [6]): Non-toxic

O=C(N/N=C/c1ccc(Cl)cc1)Nc1cccc2ccccc12
minimal effective dose (Mus musculus [1]): 300 mg/kg
Activity (Mus musculus [2]): inactive
minimal effective dose (Mus musculus [3]): 300 mg/kg
Activity (Mus musculus [4]): inactive
Activity (Mus musculus [5]): 300 mg/kg
Activity (Mus musculus [6]): Non-toxic

COc1ccc(OC)c(/C=N/NC(=O)Nc2cccc3ccccc23)c1
minimal effective dose (Mus musculus [1]): 300 mg/kg
Activity (Mus musculus [2]): inactive
minimal effective dose (Mus musculus [3]): 300 mg/kg
Activity (Mus musculus [4]): inactive
Activity (Mus musculus [5]): 300 mg/kg
Activity (Mus musculus [6]): Non-toxic

O=C1NC(=O)C(c2ccccc2)(c2ccccc2)N1 [PHENYTOIN]
minimal effective dose (Mus musculus [1]): 30 mg/kg
minimal effective dose (Mus musculus [9]): 30 mg/kg
Activity (Mus musculus [4]): inactive
Activity (Mus musculus [5]): 100 mg/kg
Activity (Mus musculus [17]): inactive
Activity (Mus musculus [8]): 100 mg/kg

O=C(N/N=C/c1ccc(O)cc1)Nc1cccc2ccccc12
minimal effective dose (Mus musculus [9]): 100 mg/kg
Activity (Mus musculus [7]): inactive
Activity (Mus musculus [4]): inactive
Activity (Mus musculus [5]): 100 mg/kg
Activity (Mus musculus [17]): inactive
Activity (Mus musculus [8]): 300 mg/kg

C/C(=N\NC(=O)Nc1cccc2ccccc12)c1ccccc1
minimal effective dose (Mus musculus [9]): 300 mg/kg
Activity (Mus musculus [7]): inactive
Activity (Mus musculus [4]): inactive
Activity (Mus musculus [5]): 100 mg/kg
Activity (Mus musculus [17]): inactive
Activity (Mus musculus [6]): Non-toxic

O=C(N/N=C/c1ccccc1)Nc1cccc2ccccc12
Activity (Mus musculus [16]): Toxic
minimal effective dose (Mus musculus [9]): 300 mg/kg
Activity (Mus musculus [7]): inactive
Activity (Mus musculus [4]): inactive
Activity (Mus musculus [5]): 100 mg/kg
Activity (Mus musculus [8]): 100 mg/kg

CCC1(C)CC(=O)NC1=O (configuration not stated) [ETHOSUXIMIDE]
Activity (Mus musculus [2]): inactive
minimal effective dose (Mus musculus [3]): 300 mg/kg
Activity (Mus musculus [7]): inactive
Activity (Mus musculus [4]): inactive
Activity (Mus musculus [6]): Non-toxic
Activity (Mus musculus [15]): Non-toxic

COc1cccc(/C=N/NC(=O)Nc2cccc3ccccc23)c1
minimal effective dose (Mus musculus [1]): 300 mg/kg
Activity (Mus musculus [2]): inactive
minimal effective dose (Mus musculus [3]): 100 mg/kg
Activity (Mus musculus [4]): inactive
Activity (Mus musculus [5]): 100 mg/kg
Activity (Mus musculus [6]): Non-toxic

CCCC(CCC)C(=O)O [VALPROIC ACID]
Activity (Mus musculus [10]): 22.14 µg
Activity (Mus musculus [2]): inactive
Activity (Mus musculus [11]): 1.82 U
minimal effective dose (Mus musculus [3]): 300 mg/kg
Activity (Mus musculus [7]): inactive
Activity (Mus musculus [4]): inactive
Activity (Mus musculus [12]): 1.96 nmol
Activity (Mus musculus [13]): 2.19 U
Activity (Mus musculus [6]): Non-toxic
Activity (Mus musculus [15]): Non-toxic

NC(=O)N1c2ccccc2C=Cc2ccccc21 [CARBAMAZEPINE]
minimal effective dose (Mus musculus [1]): 100 mg/kg
minimal effective dose (Mus musculus [9]): 30 mg/kg
minimal effective dose (Mus musculus [3]): 100 mg/kg
Activity (Mus musculus [5]): 100 mg/kg
Activity (Mus musculus [8]): 300 mg/kg
minimal effective dose (Mus musculus [14]): 300 mg/kg
